What was measured:
[1] = biological target: Delta-type opioid receptor (Homo sapiens, UniProt P41143); assay: ChEBML_145338
Text: Inhibition of [125I]deltorphin binding to human delta opioid receptor from membranes of HEK293 cells

Mu-type opioid receptor = Mu-type opioid receptor (Homo sapiens, UniProt P35372); assay: Inhibition of [125I]Enkephalin binding to human mu opioid receptor from membranes of HEK293 cells
Method in brief: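 Filter binding on membranes of HEK293 cells overexpressing human mu opioid receptor, measuring displacement of [125I]-Enkephalin. IC50 came from full dose–response curves on purified material, in single determinations.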

Sequence of Mu-type opioid receptor (P35372 whole entry): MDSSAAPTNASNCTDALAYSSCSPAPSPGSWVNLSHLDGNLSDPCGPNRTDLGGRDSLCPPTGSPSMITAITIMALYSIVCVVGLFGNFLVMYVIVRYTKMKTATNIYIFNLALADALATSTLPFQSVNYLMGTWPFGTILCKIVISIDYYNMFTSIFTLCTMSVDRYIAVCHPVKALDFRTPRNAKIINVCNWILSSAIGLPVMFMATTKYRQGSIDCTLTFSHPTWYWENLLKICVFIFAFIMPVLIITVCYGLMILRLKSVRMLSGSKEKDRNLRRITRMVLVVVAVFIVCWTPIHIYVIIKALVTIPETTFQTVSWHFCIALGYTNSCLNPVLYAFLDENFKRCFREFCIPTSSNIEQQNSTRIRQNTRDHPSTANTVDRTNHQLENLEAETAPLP
Sequence of Delta-type opioid receptor (P41143 whole entry): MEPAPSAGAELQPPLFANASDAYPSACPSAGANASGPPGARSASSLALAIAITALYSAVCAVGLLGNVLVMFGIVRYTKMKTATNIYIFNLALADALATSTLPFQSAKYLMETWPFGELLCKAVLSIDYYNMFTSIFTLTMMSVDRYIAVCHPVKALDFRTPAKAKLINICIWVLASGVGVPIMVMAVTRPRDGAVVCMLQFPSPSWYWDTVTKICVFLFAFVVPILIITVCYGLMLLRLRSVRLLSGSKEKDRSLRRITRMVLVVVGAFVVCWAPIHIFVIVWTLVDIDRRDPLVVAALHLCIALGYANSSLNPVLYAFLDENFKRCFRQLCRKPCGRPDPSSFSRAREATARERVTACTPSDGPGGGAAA

`O=c1c(-c2ccccc2)cccn1C(CN1CCCC1)c1ccccc1` (configuration not stated) [3-Phenyl-1-(1-phenyl-2-pyrrolidin-1-yl-ethyl)-1H-pyridin-2-one] showed an IC50 [1] of over 10 µM and an IC50 (Mu-type opioid receptor) of over 10 µM.
